Experimental data published in ChEMBL document CHEMBL4011654, “Mitochondria-Targeted Lupane Triterpenoid Derivatives and Their Selective Apoptosis-Inducing Anticancer Mechanisms” (J Med Chem, 2017).
Calls of active or inactive are those of the source. The calls are words filed in the database; no cut-off is given here.

Key:
ECa-109 cell line = assay: Cytotoxicity against human ECA109 cells assessed as cell growth inhibition after 48 hrs by MTT assay; assay type: functional, cell-based; details: ECa-109, 48 h
Procedure, shortened: (§1)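 Adherent cells seeded at 5000/well, left 16−24 h, then exposed 48 h at 37 °C, 5% CO2 in RPMI with 10% FBS. Medium refreshed, MTT added for 4 h at 37 °C, medium removed, formazan dissolved in DMSO, OD570 read. IC50 taken as concentration inhibiting growth by 50%; triplicate.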

L02 = assay: Cytotoxicity against human HL-7702 cells assessed as cell growth inhibition after 48 hrs by MTT assay; assay type: cell-based; details: L02, 48 h; procedure, shortened: as §1
HepG2 = assay: Cytotoxicity against human HepG2 cells assessed as cell growth inhibition after 48 hrs by MTT assay; assay type: functional, cell-based; details: HepG2, 48 h; procedure, shortened: as §1
K562 [1] = assay: Cytotoxicity against human K562 cells assessed as cell growth inhibition after 48 hrs by MTT assay; assay type: functional, cell-based; details: K562, 48 h
Procedure, shortened: (§2)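 Suspension cells seeded at 5000/well (HL-60 in IMDM, K562 in RPMI, both with 10% FBS) and treated. MTT then added for 4 h at 37 °C; plates centrifuged at 3000 rpm for 30 min, medium removed, DMSO added, OD570 read. IC50 taken as concentration giving 50% growth inhibition; triplicate.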

HL-60 = assay: Cytotoxicity against human HL60 cells assessed as cell growth inhibition after 48 hrs by MTT assay; assay type: functional, cell-based; details: HL-60, 48 h; procedure, shortened: as §2
A549 = assay: Cytotoxicity against human A549 cells assessed as cell growth inhibition after 48 hrs by MTT assay; assay type: functional, cell-based; details: A549, 48 h; procedure, shortened: as §1
K562 [2] = assay: Induction of apoptosis in human K562 cells assessed as upregulation of cleaved PARP up to 6 uM after 48 hrs by Western blot analysis; assay type: functional, cell-based
K562 [3] = assay: Induction of apoptosis in human K562 cells after 48 hrs by Annexin V-FITC/propidium iodide-staining based flow cytometric analysis; assay type: functional, cell-based
Procedure, shortened: (§3)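 K562 seeded at 4 × 10^5 cells/well, 12 h, then exposed 48 h. Cells washed in ice-cold PBS, suspended in binding buffer, stained with annexin V-FITC and PI for 15 min at room temperature in the dark, and read by flow cytometry within 1 h. Cells counted as early/late apoptotic as % of total; n = 3.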

K562 [4] = assay: Induction of mitochondrial membrane depolarization in human K562 cells assessed as cells with intact mitochondrial membrane potential at 6 uM after 48 hrs by JC-1 staining based flow cytometric analysis (reference value: 97.63 to 97.67%); assay type: functional
K562 [5] = assay: Induction of apoptosis in human K562 cells assessed as viable cells at 2 uM after 48 hrs by Annexin V-FITC/propidium iodide-staining based flow cytometric analysis (reference value: 95.75 to 96.56%); assay type: functional; details: K562, 48 h, read-out: Activity; procedure, shortened: as §3
K562 [6] = assay: Induction of mitochondrial membrane depolarization in human K562 cells assessed as cells with mitochondrial membrane potential loss at 2 uM after 48 hrs by JC-1 staining based flow cytometric analysis (reference value: 1.89 to 2.23%); assay type: functional
K562 [7] = assay: Induction of apoptosis in human K562 cells assessed as late apoptotic cells at 1 uM after 48 hrs by Annexin V-FITC/propidium iodide-staining based flow cytometric analysis (reference value: 2.25 to 2.67%); assay type: functional; procedure, shortened: as §3
K562 [8] = assay: Induction of ROS generation in human K562 cells at 1 uM after 48 hrs by DCFH-DA probe based flow cytometric analysis relative to control; assay type: functional
Procedure, shortened: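 K562 seeded at 4 × 10^5 cells/well, 12 h, then treated 48 h. Washed cells loaded with DCFH-DA in FBS-free medium at 37 °C for 30 min, rinsed, read by flow cytometry. ROSup was the positive control; mean ± SD, n = 3.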

K562 [9] = assay: Induction of mitochondrial membrane depolarization in human K562 cells assessed as cells with mitochondrial membrane potential loss at 4 uM after 48 hrs by JC-1 staining based flow cytometric analysis (reference value: 1.89 to 2.23%); assay type: functional
K562 [10] = assay: Induction of apoptosis in human K562 cells assessed as viable cells at 3 uM after 48 hrs by Annexin V-FITC/propidium iodide-staining based flow cytometric analysis (reference value: 95.75 to 96.56%); assay type: functional; details: K562, 48 h, read-out: Activity; procedure, shortened: as §3
K562 [11] = assay: Induction of apoptosis in human K562 cells assessed as necrotic cells at 3 uM after 48 hrs by Annexin V-FITC/propidium iodide-staining based flow cytometric analysis (reference value: 0.13 to 0.27%); assay type: functional; procedure, shortened: as §3
K562 [12] = assay: Induction of mitochondrial membrane depolarization in human K562 cells assessed as cells with intact mitochondrial membrane potential at 4 uM after 48 hrs by JC-1 staining based flow cytometric analysis (reference value: 97.63 to 97.67%); assay type: functional
K562 [13] = assay: Decrease in mitochondrial membrane potential in human K562 cells after 48 hrs by JC-1 staining based flow cytometry; assay type: functional, cell-based
Procedure, shortened: (§4)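 K562 seeded at 4 × 10^5 cells/well, after 12 h treated 48 h. Cells washed in ice-cold PBS, loaded with JC-1 ([…]) at 37 °C for 15 min, rinsed, and analysed by flow cytometry (% cells with red aggregates) and fluorescence microscopy (red aggregates vs green monomers).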

K562 [14] = assay: Induction of apoptosis in human K562 cells assessed as viable cells at 1 uM after 48 hrs by Annexin V-FITC/propidium iodide-staining based flow cytometric analysis (reference value: 95.75 to 96.56%); assay type: functional; details: K562, 48 h, read-out: Activity; procedure, shortened: as §3
K562 [15] = assay: Induction of apoptosis in human K562 cells assessed as decrease in cytochrome c level in mitochondria up to 6 uM after 48 hrs by Western blot analysis; assay type: functional, cell-based
Procedure, shortened: (§5)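 K562 treated 48 h, then lysed on ice for 30 min; cytosolic and mitochondrial fractions isolated by kit where needed, protein measured by BCA. 60 μg/lane run on SDS-PAGE, transferred to PVDF, blocked in 5% milk/TBST for 4 h. Probed for cytochrome c, caspase-9, caspase-3 (total/cleaved), PARP; alkaline phosphatase secondary.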

K562 [16] = assay: Decrease in mitochondrial membrane potential in human K562 cells at 1 to 2 uM after 48 hrs by JC-1 staining based fluorescence microscopic analysis; assay type: functional, cell-based; procedure, shortened: as §4
K562 [17] = assay: Induction of apoptosis in human K562 cells assessed as early apoptotic cells at 2 uM after 48 hrs by Annexin V-FITC/propidium iodide-staining based flow cytometric analysis (reference value: 0.92 to 1.45%); assay type: functional; procedure, shortened: as §3
K562 [18] = assay: Induction of apoptosis in human K562 cells assessed as late apoptotic cells at 3 uM after 48 hrs by Annexin V-FITC/propidium iodide-staining based flow cytometric analysis (reference value: 2.25 to 2.67%); assay type: functional; procedure, shortened: as §3
K562 [19] = assay: Induction of apoptosis in human K562 cells assessed as early apoptotic cells at 3 uM after 48 hrs by Annexin V-FITC/propidium iodide-staining based flow cytometric analysis (reference value: 0.92 to 1.45%); assay type: functional; procedure, shortened: as §3
K562 [20] = assay: Induction of apoptosis in human K562 cells assessed as late apoptotic cells at 2 uM after 48 hrs by Annexin V-FITC/propidium iodide-staining based flow cytometric analysis (reference value: 2.25 to 2.67%); assay type: functional; procedure, shortened: as §3
K562 [21] = assay: Induction of mitochondrial membrane depolarization in human K562 cells assessed as cells with intact mitochondrial membrane potential at 2 uM after 48 hrs by JC-1 staining based flow cytometric analysis (reference value: 97.63 to 97.67%); assay type: functional; procedure, shortened: as §4
K562 [22] = assay: Induction of apoptosis in human K562 cells assessed as increase in cytosolic cytochrome c level up to 6 uM after 48 hrs by Western blot analysis; assay type: functional, cell-based; procedure, shortened: as §5
K562 [23] = assay: Induction of apoptosis in human K562 cells assessed as early apoptotic cells at 1 uM after 48 hrs by Annexin V-FITC/propidium iodide-staining based flow cytometric analysis (reference value: 0.92 to 1.45%); assay type: functional; procedure, shortened: as §3
K562 [24] = assay: Induction of apoptosis in human K562 cells assessed as necrotic cells at 1 uM after 48 hrs by Annexin V-FITC/propidium iodide-staining based flow cytometric analysis (reference value: 0.13 to 0.27%); assay type: functional; procedure, shortened: as §3
K562 [25] = assay: Induction of apoptosis in human K562 cells assessed as necrotic cells at 2 uM after 48 hrs by Annexin V-FITC/propidium iodide-staining based flow cytometric analysis (reference value: 0.13 to 0.27%); assay type: functional; procedure, shortened: as §3
K562 [26] = assay: Induction of mitochondrial membrane depolarization in human K562 cells assessed as cells with mitochondrial membrane potential loss at 6 uM after 48 hrs by JC-1 staining based flow cytometric analysis (reference value: 1.89 to 2.23%); assay type: functional

What does the source list for C=C(C)[C@@H]1CC[C@]2(C(=O)OCC)CC[C@]3(C)[C@H](CC[C@@H]4[C@@]5(C)CC[C@H](OC(=O)CCCC[P+](c6ccccc6)(c6ccccc6)c6ccccc6)C(C)(C)[C@@H]5CC[C@]43C)[C@@H]12?
IC50 (ECa-109 cell line): 6040 nM; IC50 (L02): 7850 nM; IC50 (HepG2): 4540 nM; IC50 (K562 [1]): 4030 nM; IC50 (HL-60): 2750 nM; IC50 (A549): 4790 nM

With C=C(C)[C@@H]1CC[C@]2(C(=O)O)CC[C@]3(C)[C@H](CC[C@@H]4[C@@]5(C)CC[C@H](OC(=O)CCCC[P+](c6ccccc6)(c6ccccc6)c6ccccc6)C(C)(C)[C@@H]5CC[C@]43C)[C@@H]12.[Br-] as the compound, how does the Activity (K562 [2]) read?
The Activity was “Active”.

And the Activity (K562 [3])?
The Activity was “Dose-dependent effect”.

And the Activity (K562 [4])?
The Activity was 27.63%.

What about the viability at 2 µM (K562 [5]) of the same compound?
The viability at 2 µM was 72.6%.

What about the Activity (K562 [6]) of the same compound?
Its Activity is 24.68%.

What about the Activity (K562 [7]) of the same compound?
The Activity was 9.35%.

And the Activity (K562 [8])?
The Activity was 50%.

What about the IC50 (ECa-109 cell line) of the same compound?
The IC50 was 920 nM.

And the Activity (K562 [9])?
The Activity was 58.36%.

What about the IC50 (L02) of the same compound?
Its IC50 is 4920 nM.

What about the viability at 3 µM (K562 [10]) of the same compound?
The viability at 3 µM was 61.4%.

And the Activity (K562 [11])?
The Activity was 0.7%.

And the Activity (K562 [12])?
Its Activity is 41.5%.

What about the Activity (K562 [13]) of the same compound?
Its Activity is “Dose-dependent effect”.

What about the viability at 1 µM (K562 [14]) of the same compound?
The viability at 1 µM was 81%.

And the Activity (K562 [15])?
Its Activity is “Active”.

What about the Activity (K562 [16]) of the same compound?
The Activity was “Active”.

What about the Activity (K562 [17]) of the same compound?
Its Activity is 10.78%.

And the Activity (K562 [18])?
Its Activity is 26.46%.

And the IC50 (HepG2)?
The IC50 was 1070 nM.

And the Activity (K562 [19])?
Its Activity is 11.47%.

And the Activity (K562 [20])?
The Activity was 16.43%.

And the Activity (K562 [21])?
The Activity was 75.16%.

And the Activity (K562 [22])?
Its Activity is “Active”.

And the IC50 (K562 [1])?
The IC50 was 1240 nM.

And the Activity (K562 [23])?
The Activity was 9.55%.

What about the Activity (K562 [24]) of the same compound?
Its Activity is 0.14%.

What about the IC50 (HL-60) of the same compound?
The IC50 was 320 nM.

And the Activity (K562 [25])?
The Activity was 0.23%.

And the Activity (K562 [26])?
The Activity was 72.12%.

And the IC50 (A549)?
The IC50 was 1260 nM.

Which results are given for C=C(C)[C@@H]1CC[C@]2(COC(=O)CCCC[P+](c3ccccc3)(c3ccccc3)c3ccccc3)CC[C@]3(C)[C@H](CC[C@@H]4[C@@]5(C)CC[C@H](OC=O)C(C)(C)[C@@H]5CC[C@]43C)[C@@H]12?
IC50 (ECa-109 cell line): 950 nM; IC50 (L02): 8320 nM; IC50 (HepG2): 1110 nM; IC50 (K562 [1]): 810 nM; IC50 (HL-60): 710 nM; IC50 (A549): 1100 nM

For C=C(C)[C@@H]1CC[C@]2(COC(=O)CCCC[P+](c3ccccc3)(c3ccccc3)c3ccccc3)CC[C@]3(C)[C@H](CC[C@@H]4[C@@]5(C)CC[C@H](OC(C)=O)C(C)(C)[C@@H]5CC[C@]43C)[C@@H]12, which IC50 (ECa-109 cell line) is on record?
The IC50 was 1410 nM.

And the IC50 (L02)?
The IC50 was 7180 nM.

And the IC50 (HepG2)?
Its IC50 is 2420 nM.

And the IC50 (K562 [1])?
The IC50 was 620 nM.

And the IC50 (HL-60)?
The IC50 was 580 nM.

What about the IC50 (A549) of the same compound?
The IC50 was 830 nM.
